Several values for one entry are separate records, joined by “and”; a condition that tells them apart may be missing. Equal entries are not always repeated. Activity calls are given as the source filed them.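 Rule for the calls: active = compounds lowering the signal whose fitted half-maximal concentration is at most ten times their top tested dose; inconclusive = flat curve with a 30 to 70% drop, or poor fit; inactive = rising signal, flat curve, or potency beyond limit.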
tested on: not listed separately; test: HRE-luciferase induction in zinc-containing medium – U2OS HRE-luc cells, dry powder, mechanism study for HIF pathway activator project, dose response (AID 504324); details: U2OS HRE-luciferase reporter, zinc medium, luminescence; at 38 µM (top of the series)
Method in brief: (§1)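 Assay system: human osteosarcoma U2OS cells stably expressing 3×HRE-driven luciferase reporter. Buffer or medium: phenol red-free DMEM, 10% FBS, plus 50 µM zinc sulfate. Compound dosing: 8-point, 3-fold compound series. Schedule: cells plated 24 h before dosing, compound exposure 24 h, 37 °C. Measured by: Steady-Glo luciferase luminescence.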

SMILES | activity change, negative = decrease
Cc1ccccc1CNc1nc(-c2ccccn2)nnc1-c1ccccc1 | 5380% (inactive)
C=CCNc1nc(-c2ccccn2)nnc1-c1ccccc1 | 5230% (inactive)
Oc1ccc(CN2CCC(Cc3ccccc3)CC2)c2cccnc12 | 27.6% (inactive)
c1ccc(-c2cccc(CNc3nc(-c4ccccn4)nnc3-c3ccccc3)c2)cc1 | 4810% (inactive)
c1ccc(-c2nnc(-c3ccccn3)nc2NCC2CCOCC2)cc1 | 3680% (inactive)
O=C(NC1Cc2ccccc2C1)c1cc(-c2ccccc2)on1 | 146% (inactive)
c1ccc(-c2nnc(-c3ccccn3)nc2N2CCC(N3CCOCC3)CC2)cc1 | 4120% (inactive)
c1ccc(-c2nnc(-c3ccccn3)nc2N2CCN(c3ccncc3)CC2)cc1 | 4830% (inactive)
O=C(c1cc(-c2ccccc2)on1)N1CCC(N2CCCC2)CC1 | 6.15% (inactive)
CN1CCN(C(=O)c2cc(-c3ccccc3)on2)CC1 | 13.1% (inactive)
c1ccc(CCNc2nc(-c3ccccn3)nnc2-c2ccccc2)cc1 | 4750% (inactive)
Clc1cccc(CNc2nc(-c3ccccn3)nnc2-c2ccccc2)c1 | 4600% (inactive)
Cc1cccc(Nc2nc(-c3ccccn3)nnc2-c2ccccc2)n1 | 4620% (inactive)
Cn1c(NC(=O)c2cc(-c3ccccc3)on2)nc2ccccc21 | -2.21% (inactive)
O=C(NCCCCO)c1cc(-c2ccccc2)on1 | 1710% (inactive)
CC(Nc1nc(-c2ccccn2)nnc1-c1ccccc1)c1ccccc1 (configuration not stated) | 4380% (inactive)
Cc1ccc(CNC(=O)c2cc(-c3ccccc3)on2)cc1 | 10.4% (inactive)
Cc1cccc(CNc2nc(-c3ccccn3)nnc2-c2ccccc2)c1 | 6280% (inactive)
O=C(c1cc(-c2ccccc2)on1)N1CCN(c2ccncc2)CC1 | -13.1% (inactive)
Cc1ccc(CNc2nc(-c3ccccn3)nnc2-c2ccccc2)cc1 | 6080% (inactive)
O=C(NCCN1CCCCC1)c1cc(-c2ccccc2)on1 | 56.5% (inactive)

SMILES | activity change, negative = decrease
Cc1ccc(NC(=O)c2cc(-c3ccccc3)on2)cn1 | 21.6% (inactive)
c1ccc(-c2ccc(CNc3nc(-c4ccccn4)nnc3-c3ccccc3)cc2)cc1 | 3920% (inactive)
Oc1ccc(CNC2Cc3ccccc3C2)c2cccnc12 | 314% (inactive)
O=C(NCCN1CCOCC1)c1cc(-c2ccccc2)on1 | 1440% (inactive)
COc1ccc(CNc2nc(-c3ccccn3)nnc2-c2ccccc2)cc1 | 5130% (inactive)
O=C(Nc1cn2ccccc2n1)c1cc(-c2ccccc2)on1 | 41.5% (inactive)
N#CC1(c2ccccc2)CCN(Cc2ccc(O)c3ncccc23)CC1 | 208% (inactive)
Oc1ccc(CN2CCc3ccccc3C2)c2cccnc12 | -77.2% (inactive) and 47.2% (inactive)
O=C(NCCCO)c1cc(-c2ccccc2)on1 | 811% (inactive)
c1ccc(-c2nnc(-c3ccccn3)nc2NCC2CCCCC2)cc1 | 8340% (inactive)
O=C(Nc1ncc(-c2ccccc2)o1)c1cc(-c2ccccc2)on1 | 18.1% (inactive)
c1ccc(-c2nnc(-c3ccccn3)nc2NCCN2CCOCC2)cc1 | 3780% (inactive)
O=C(NCCCn1ccnc1)c1cc(-c2ccccc2)on1 | 1800% (inactive)
OCCCNc1nc(-c2ccccn2)nnc1-c1ccccc1 | 3730% (inactive)
Oc1ccc(CN2CCC3CCCCC3C2)c2cccnc12 (configuration not stated) | 916% (inactive)
c1ccc(-c2csc(Nc3nc(-c4ccccn4)nnc3-c3ccccc3)n2)cc1 | 315% (inactive)
O=C(Nc1ncc2ccccc2n1)c1cc(-c2ccccc2)on1 | 152% (inactive)
c1ccc(-c2nnc(Nc3nc(-c4ccccn4)nnc3-c3ccccc3)s2)cc1 | 161% (inactive)
O=C(NCc1ccccc1)c1cc(-c2ccccc2)on1 | 64% (inactive)
CC(C)(C)CCNC(=O)c1cc(-c2ccccc2)on1 | 651% (inactive)
Cn1c(-c2ccccc2)cnc1NC(=O)c1cc(-c2ccccc2)on1 | 19% (inactive)

SMILES | activity change, negative = decrease
O=C(NCCCN1CCOCC1)c1cc(-c2ccccc2)on1 | 1480% (inactive)
C[C@@H](Nc1nc(-c2ccccn2)nnc1-c1ccccc1)c1ccccc1 | 4300% (inactive)
O=C(NC1CCc2ccccc2C1)c1cc(-c2ccccc2)on1 (configuration not stated) | -9.29% (inactive)
c1ccc(-c2nnc(-c3ccccn3)nc2NCCc2ccccn2)cc1 | 4700% (inactive)
CCCCNC(=O)c1cc(-c2ccccc2)on1 | 1050% (inactive)
O=C(c1cc(-c2ccccc2)on1)N1CCC(CO)CC1 | 14.3% (inactive)
O=C(NCC1CC1)c1cc(-c2ccccc2)on1 | 798% (inactive)
c1ccc(-c2nnc(-c3ccccn3)nc2NCC2CC2)cc1 | 5580% (inactive)
OCC1CCN(c2nc(-c3ccccn3)nnc2-c2ccccc2)CC1 | 1330% (inactive)
O=C(c1cc(-c2ccccc2)on1)N1CCc2cccnc21 | 44% (inactive)
c1ccc(-c2nnc(-c3ccccn3)nc2N2CCC(C3CCCCC3)C2)cc1 (configuration not stated) | 4900% (inactive)
CN(C)c1nc(-c2ccccn2)nnc1-c1ccccc1 | 3380% (inactive)
COc1cccc(CNc2nc(-c3ccccn3)nnc2-c2ccccc2)c1 | 4540% (inactive)
c1ccc(-c2nnc(-c3ccccn3)nc2NCCCN2CCOCC2)cc1 | 5050% (inactive)
Cc1cccc(NC(=O)c2cc(-c3ccccc3)on2)n1 | 39.8% (inactive)
CC(C)(C)CCNc1nc(-c2ccccn2)nnc1-c1ccccc1 | 7490% (inactive) and 6820% (inactive)
O=C(c1cc(-c2ccccc2)on1)N1CCC(N2CCOCC2)CC1 | -1.04% (inactive)
CC(C)(C)c1ccc(CNc2nc(-c3ccccn3)nnc2-c2ccccc2)cc1 | 3790% (inactive)
O=C(Nc1ccc2ccccc2n1)c1cc(-c2ccccc2)on1 | 22.8% (inactive)
CN1CCN(c2nc(-c3ccccn3)nnc2-c2ccccc2)CC1 | 1500% (inactive)
O=C(NCC1CCCCC1)c1cc(-c2ccccc2)on1 | 158% (inactive)

SMILES | activity change, negative = decrease
Cn1c(-c2ccccc2)cnc1Nc1nc(-c2ccccn2)nnc1-c1ccccc1 | 210% (inactive)
c1ccc(-c2nnc(-c3ccccn3)nc2N2CCC(c3ccccc3)C2)cc1 (configuration not stated) | 5380% (inactive)
O=C(Nc1nc2ccccc2s1)c1cc(-c2ccccc2)on1 | 12.6% (inactive)
O=C(Nc1nnc(-c2ccccc2)s1)c1cc(-c2ccccc2)on1 | 6.48% (inactive)
c1ccc(-c2nnc(-c3ccccn3)nc2NCc2cccnc2)cc1 | 3620% (inactive)
Cc1ccc(CNc2nc(-c3ccccn3)nnc2-c2ccccc2)cc1C | 4550% (inactive)
C[C@@H](Nc1nc(-c2ccccn2)nnc1-c1ccccc1)C1CCCCC1 | 4780% (inactive)
Cc1ccc(Nc2nc(-c3ccccn3)nnc2-c2ccccc2)cn1 | 2240% (inactive)
CC1CN(Cc2ccc(O)c3ncccc23)CC(C)O1 (configuration not stated) | 4.72% (inactive)
CN(C)CCNC(=O)c1cc(-c2ccccc2)on1 | 31.3% (inactive)
c1ccc(-c2nnc(-c3ccccn3)nc2NCc2ccccn2)cc1 | 3330% (inactive)
c1ccc(CNc2nc(-c3ccccn3)nnc2-c2ccccc2)cc1 | 5410% (inactive)
Cc1cccc(CNC(=O)c2cc(-c3ccccc3)on2)c1 | -6.77% (inactive)
COc1ccccc1N1CCN(Cc2ccc(O)c3ncccc23)CC1 | 52.8% (inactive)
O=C(Nc1nc(-c2ccccc2)cs1)c1cc(-c2ccccc2)on1 | -11.2% (inactive)
c1ccc(-c2cnc(Nc3nc(-c4ccccn4)nnc3-c3ccccc3)s2)cc1 | 44.9% (inactive)
Cc1ccccc1CNC(=O)c1cc(-c2ccccc2)on1 | 25.4% (inactive)
O=C(Nc1cnc2ccccc2c1)c1cc(-c2ccccc2)on1 | 17.3% (inactive)
CC(C)(C)OC(=O)N1CCN(Cc2ccc(O)c3ncccc23)CC1 | 28.3% (inactive)
OCC1CCN(Cc2ccc(O)c3ncccc23)CC1 | 29.9% (inactive)
C[C@H](Nc1nc(-c2ccccn2)nnc1-c1ccccc1)C1CCCCC1 | 5570% (inactive)

tested on: U2OS HRE-luciferase reporter, zinc medium, luminescence; test: as above; details: not given
Method in brief: as §1

SMILES | AC50
Oc1ccc(CNC2CCc3ccccc32)c2cccnc12 (configuration not stated) | > 38 µM (inactive)
c1ccc(-c2nnc(-c3ccccn3)nc2Nc2nc3ccccc3s2)cc1 | 5.6 µM
c1ccc(-c2nnc(-c3ccccn3)nc2Nc2cnc3ccccc3n2)cc1 | 10.6 µM

Source: PubChem BioAssay AID504324 (Broad Institute, 2011)
